Measured values gathered from unrelated publications.
Compare with care: the assays were run in different laboratories.
Target: Interleukin-1 receptor-associated kinase 4 (IRAK4, Homo sapiens, UniProt Q9NWZ3)
Residues used in one study (Q9NWZ3 1-460): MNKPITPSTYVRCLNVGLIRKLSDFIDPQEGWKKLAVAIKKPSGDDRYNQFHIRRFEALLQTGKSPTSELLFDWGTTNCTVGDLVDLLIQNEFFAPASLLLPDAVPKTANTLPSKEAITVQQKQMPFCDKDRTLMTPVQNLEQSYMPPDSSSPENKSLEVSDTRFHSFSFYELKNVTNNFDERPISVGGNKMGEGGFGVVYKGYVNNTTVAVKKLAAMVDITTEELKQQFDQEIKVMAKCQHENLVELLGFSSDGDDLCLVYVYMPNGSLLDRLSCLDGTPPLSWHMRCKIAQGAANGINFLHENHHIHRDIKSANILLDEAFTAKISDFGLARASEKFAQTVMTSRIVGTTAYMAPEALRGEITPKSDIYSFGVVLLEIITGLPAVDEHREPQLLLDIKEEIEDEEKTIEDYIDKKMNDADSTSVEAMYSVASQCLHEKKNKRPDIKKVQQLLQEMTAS

Compound | effect on | action | method | tested at | measurement | value
O=C1NC(=O)c2cc(Nc3ccc(F)cc3)c(Nc3ccc(F)cc3)cc21 | cell-free assay | – | – | 0.5 µM | remaining signal | 98.1%
CNc1cccc2cc(C(=O)Nc3ccc(C(=O)O)cc3)c(=O)[nH]c12 | enzyme activity | inhibitor | – | 10 µM | inhibition | 7.7%
CNCc1ccccc1-c1csc([C@@H](C)Nc2nc(C)nc3cc(OC)c(OC)cc23)c1 | cell-free assay | – | competition with immobilised ligand | 1 µM | remaining binding | 76%
COc1cc2ncnc(Nc3ccc(Oc4ccccc4)c(C)c3C)c2cc1OC | enzyme activity | inhibitor | – | 1 µM | inhibition | -4%
FC(F)c1nc2ccccc2n1-c1nc(N2CCOCC2)nc(N2CCOCC2)n1 | enzyme activity | inhibitor | – | 10 µM | remaining activity | 102%
F[C@@H]1CCN(c2nccc(-c3cnn4ncccc34)n2)C1 | binding | – | – | 1 µM | remaining binding | 100%
CNC(=O)c1cc(Oc2ccc(NC(=O)Nc3ccc(Cl)c(C(F)(F)F)c3)cc2)ccn1 | cell-free assay | – | – | 0.5 µM | remaining signal | 99.6%
CCCS(=O)(=O)Nc1ccc(F)c(C(=O)c2c[nH]c3ncc(-c4ccc(Cl)cc4)cc23)c1F | enzyme activity | inhibitor | – | 1 µM | inhibition | < 10%
O=C(Nc1cnn(-c2csc(C(=O)NC3COC3)c2)c1)Nc1c(F)cccc1Cl | enzyme activity | inhibitor | – | 5 µM | remaining activity | 97.8%
CC(=O)Nc1c(C(C)=O)c(=O)n(C)c2nc(-c3ccc(Cl)cc3Cl)c(-c3ccc(Cl)cc3)cc12 | cell-free assay | – | competition with immobilised ligand | 1 µM | remaining binding | 100%
CN(C)C1CCN(CC#Cc2nn(C3CCCC3)c3nc(NCc4ccccc4)ncc23)C1 (centres unmarked) | enzyme activity | inhibitor | FRET | 0.1 µM | inhibition | 0%
Cc1nccc(COC(=O)N2C[C@@H]3[C@@H](CNC(=O)c4ccc5[nH]nnc5c4)[C@@H]3C2)n1 | cell-free assay | – | competition with immobilised ligand | 1 µM | remaining binding | 87%
Cc1ccc(Nc2nccc(N(C)c3ccc4c(C)n(C)nc4c3)n2)cc1S(N)(=O)=O | enzyme activity | inhibitor | – | 0.5 µM | remaining activity | 98.4%
c1ccc(N2CCN(Cc3nc4ccccc4[nH]3)CC2)nc1 | binding | – | competition with immobilised ligand | 1 µM | remaining binding | 100%
Cc1ccc(C(=O)Nc2ccc(CN3CCN(C)CC3)c(C(F)(F)F)c2)cc1C#Cc1cnc2cccnn12 | enzyme activity | inhibitor | – | 23.5 nM | remaining activity | 91%
CCN(CC)CCNC(=O)c1c(C)[nH]c(/C=C2\C(=O)Nc3ccc(F)cc32)c1C | enzyme activity | inhibitor | – | 0.3 µM | inhibition | 28%
FC(F)(F)Oc1cccc(-c2cnc3ccc(-c4ccncc4)nn23)c1 | enzyme activity | inhibitor | radiometric | 5 µM | activity vs control | 10%
CO[C@@H](C)c1c(Nc2ccc([C@H](N(C)C(=O)C3CCS(=O)(=O)CC3)C(F)(F)F)cc2)cnc2cc(Cl)nn12 | cell-free assay | – | competition with immobilised ligand | 1 µM | remaining binding | 88%
CC(C)(C)c1nc(-c2cccc(NS(=O)(=O)c3c(F)cccc3F)c2F)c(-c2ccnc(N)n2)s1 | enzyme activity | inhibitor | radiometric | 1 µM | remaining activity | 103%
CS(=O)(=O)Nc1cccc(-c2csc(NC(=O)CSc3nc4nccnc4c(=O)n3CCc3ccccc3)n2)c1 | enzyme activity | inhibitor | – | 10 µM | inhibition | 7%
